According to ChEMBL document CHEMBL1142536, “Synthesis of triazole-linked beta-C-glycosyl dimers as inhibitors of PTP1B” (Bioorg Med Chem, 2008):

Legend:
[1] = target: T1, Tyrosine-protein phosphatase non-receptor type 1 (Homo sapiens) (UniProt P18031); assay: Inhibition of human recombinant PTP1B catalytic domain at 20 ug/mL
T1 sequence (whole entry): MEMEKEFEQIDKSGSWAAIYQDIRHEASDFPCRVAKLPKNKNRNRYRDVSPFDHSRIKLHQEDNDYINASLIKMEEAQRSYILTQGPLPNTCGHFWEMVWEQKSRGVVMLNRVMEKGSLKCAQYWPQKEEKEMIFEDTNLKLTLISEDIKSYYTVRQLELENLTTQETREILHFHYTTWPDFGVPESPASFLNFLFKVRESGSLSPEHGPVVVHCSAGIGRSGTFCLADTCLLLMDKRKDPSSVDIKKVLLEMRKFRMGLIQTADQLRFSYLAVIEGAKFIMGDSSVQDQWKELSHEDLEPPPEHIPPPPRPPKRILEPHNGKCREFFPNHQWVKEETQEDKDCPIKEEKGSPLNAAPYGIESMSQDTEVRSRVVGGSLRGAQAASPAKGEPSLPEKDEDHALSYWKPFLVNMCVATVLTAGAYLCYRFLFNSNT
Summary of the method: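 Human PTP1B catalytic domain (recombinant) hydrolysing 2 mM pNPP in 50 mM MOPS pH 6.5 at 30 °C. pNP formation followed at 405 nm for 2 min. Initial rate taken from the early linear region. Compounds tested at 20 µg/mL. Result given as percent inhibition.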

[2] = target: T2, Tyrosine-protein phosphatase non-receptor type 1 (Homo sapiens, UniProt P18031); assay: Inhibition of human recombinant PTP1B catalytic domain
T2 sequence (P18031 whole entry): T1 sequence (whole entry)
Summary of the method: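 Recombinant human PTP1B catalytic domain, 30 nM, with 2 mM pNPP substrate in 50 mM MOPS pH 6.5 at 30 °C. pNP release read continuously at 405 nm for 2 min. Initial rate comes from the early linear part of the curve. Inhibitors diluted around the estimated IC50. IC50 from nonlinear fit of % inhibition vs [I] with a Hill coefficient term.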

Structure (SMILES)	inhibition [1] [%]	IC50 [2] [µM]
CC(=O)OC[C@H]1O[C@@H](C2=CC(=O)C=CC2=O)[C@H](OC(C)=O)[C@@H](OC(C)=O)[C@@H]1OC(C)=O		4.85
COc1ccc(OC)c([C@@H]2O[C@H](Cn3cc(COC(=O)c4cccc(C(=O)OCc5cn(C[C@H]6O[C@@H](c7cc(OC)ccc7OC)[C@H](OC(=O)c7ccccc7)[C@@H](OC(=O)c7ccccc7)[C@H]6OC(=O)c6ccccc6)nn5)c4)nn3)[C@H](OC(=O)c3ccccc3)[C@H](OC(=O)c3ccccc3)[C@H]2OC(=O)c2ccccc2)c1	98.5	0.88
O=C1C=CC(=O)C([C@@H]2O[C@H](Cn3cc(COC(=O)c4cccc(C(=O)OCc5cn(C[C@H]6O[C@@H](C7=CC(=O)C=CC7=O)[C@H](OC(=O)c7ccccc7)[C@@H](OC(=O)c7ccccc7)[C@@H]6OC(=O)c6ccccc6)nn5)c4)nn3)[C@@H](OC(=O)c3ccccc3)[C@H](OC(=O)c3ccccc3)[C@H]2OC(=O)c2ccccc2)=C1	95.8	0.62
O=C1C=CC(=O)C([C@@H]2O[C@H](Cn3cc(COC(=O)c4cccc(C(=O)OCc5cn(C[C@H]6O[C@@H](C7=CC(=O)C=CC7=O)[C@H](OC(=O)c7ccccc7)[C@@H](OC(=O)c7ccccc7)[C@H]6OC(=O)c6ccccc6)nn5)c4)nn3)[C@H](OC(=O)c3ccccc3)[C@H](OC(=O)c3ccccc3)[C@H]2OC(=O)c2ccccc2)=C1	95.5	0.72

Second part, the compound after the results:

inhibition [1] [%]	IC50 [2] [µM]	Structure (SMILES)
7.5		COc1cc([C@@H]2O[C@H](CN3C=C(COC(=O)c4cccc(C(=O)OCC5=CN(C[C@H]6O[C@@H](c7cc(OC)c8ccccc8c7OC)[C@H](OC(C)=O)[C@@H](OC(C)=O)[C@H]6OC(C)=O)NN5)c4)NN3)[C@H](OC(C)=O)[C@H](OC(C)=O)[C@H]2OC(C)=O)c(OC)c2ccccc12
97.8	0.87	COc1ccc(OC)c([C@@H]2O[C@H](Cn3cc(COC(=O)c4cccc(C(=O)OCc5cn(C[C@H]6O[C@@H](c7cc(OC)ccc7OC)[C@H](OC(=O)c7ccccc7)[C@@H](OC(=O)c7ccccc7)[C@@H]6OC(=O)c6ccccc6)nn5)c4)nn3)[C@@H](OC(=O)c3ccccc3)[C@H](OC(=O)c3ccccc3)[C@H]2OC(=O)c2ccccc2)c1
12.5		COc1cc([C@@H]2O[C@H](CN3C=C(COC(=O)c4cccc(C(=O)OCC5=CN(C[C@H]6O[C@@H](c7cc(OC)c8ccccc8c7OC)[C@H](OC(C)=O)[C@@H](OC(C)=O)[C@@H]6OC(C)=O)NN5)c4)NN3)[C@@H](OC(C)=O)[C@H](OC(C)=O)[C@H]2OC(C)=O)c(OC)c2ccccc12
8.5		CC(=O)O[C@@H]1[C@@H](OC(C)=O)[C@H](C2=CC(=O)c3ccccc3C2=O)O[C@H](Cn2cc(COC(=O)c3cccc(C(=O)OCc4cn(C[C@H]5O[C@@H](C6=CC(=O)c7ccccc7C6=O)[C@H](OC(C)=O)[C@@H](OC(C)=O)[C@@H]5OC(C)=O)nn4)c3)nn2)[C@H]1OC(C)=O
0.8		CC(=O)O[C@H]1[C@@H](OC(C)=O)[C@@H](Cn2cc(COC(=O)c3cccc(C(=O)OCc4cn(C[C@H]5O[C@@H](C6=CC(=O)c7ccccc7C6=O)[C@H](OC(C)=O)[C@@H](OC(C)=O)[C@H]5OC(C)=O)nn4)c3)nn2)O[C@@H](C2=CC(=O)c3ccccc3C2=O)[C@@H]1OC(C)=O
